Only some compounds are listed: those with a hit (about 1.3% of all), similar ones and a draw of the others.
JMJD2C inh: blocks human GASC-1 demethylase activity | GST-JMJD2C(1-420) H3K9me3 demethylation, DELFIA europium | inhibition, % at 2.35 µM | actives 0.069% (n = 330,000);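 active means more than half of a compound's replicate wells show inhibition beyond 50%, single wells judged on their own value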;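 further: signal counts dimethyl H3K9 product captured on neutravidin plate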
Hep lipid drop: hepatic lipid droplet formation modulation | AML12 mouse hepatocytes, oleate lipid droplets, BODIPY imaging | inhibition, % at 6.5 µM | actives 0.4% (n = 240,000);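 active means lipid droplet intensity inhibited by at least 50%, with more than 500 cells counted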
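Material – AML12 mouse liver cells · Also added – oleate loading, 100 µM · Compound dosing – 6.5 µM single-point dosing · Times – overnight treatment with compound plus oleate · Measured by – fluorescence imaging, 20x objective, two fields per well · Read-out – percent inhibition of filter-corrected integrated lipid droplet intensity per well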
VLA-4 inh: inhibition in a human VLA-4 binding assay | actives 0.2% (n = 330,000) | P13612 | inhibition, % (about 7 µM as worked out from the volumes in the protocol) | VLA-4 expressing cells, ligand binding flow cytometry | AID 2557; in the data active means inhibition above about 50%
procasp7 counter: counter-screen for procaspase-3 activators: activators of human procaspase-7; recombinant procaspase-7, Ac-DEVD-pNA absorbance 405 nm; D23A/D198A/D206A triple mutant, cannot self-cleave; scale: DMSO 0, 5 µM enzyme 100; actives 0.093% (n = 330,000); activation, % at 8.5 µM; P55210; AID 463210;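 active means percent activation above the screen-wide mean plus 3 SD, cut at about 25% in these data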
Target sequence (P55210 whole entry D23A/D198A/D206A): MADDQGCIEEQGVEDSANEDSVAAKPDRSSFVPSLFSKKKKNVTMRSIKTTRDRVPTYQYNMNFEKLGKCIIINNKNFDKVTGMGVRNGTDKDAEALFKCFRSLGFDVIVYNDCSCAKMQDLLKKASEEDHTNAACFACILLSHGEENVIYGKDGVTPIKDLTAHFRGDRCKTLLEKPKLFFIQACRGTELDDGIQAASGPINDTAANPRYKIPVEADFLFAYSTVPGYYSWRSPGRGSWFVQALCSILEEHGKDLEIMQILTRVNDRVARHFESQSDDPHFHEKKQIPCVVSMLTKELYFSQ
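System: Procaspase-7 triple mutant (PC-7 D3A); measure: % activation from two-timepoint absorbance difference, scaled to controls; times: 1 h compound preincubation, 2 h substrate cleavage, 25 °C; also added: Ac-DEVD-pNA substrate, 400 µM as added; measured by: Epi-absorbance of released pNA at 405 nm, two timepoints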
proCasp3 act: activators of human procaspase-3; P42574; recombinant procaspase-3 D3A, Ac-DEVD-pNA absorbance 405 nm; activation, % at 8.5 µM; actives 0.11% (n = 330,000); AID 463141;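 active means activation above the mean of all tested compounds plus 3 SD, cut at about 21% in these data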
Target sequence (P42574 whole entry D9A/D28A/D175A): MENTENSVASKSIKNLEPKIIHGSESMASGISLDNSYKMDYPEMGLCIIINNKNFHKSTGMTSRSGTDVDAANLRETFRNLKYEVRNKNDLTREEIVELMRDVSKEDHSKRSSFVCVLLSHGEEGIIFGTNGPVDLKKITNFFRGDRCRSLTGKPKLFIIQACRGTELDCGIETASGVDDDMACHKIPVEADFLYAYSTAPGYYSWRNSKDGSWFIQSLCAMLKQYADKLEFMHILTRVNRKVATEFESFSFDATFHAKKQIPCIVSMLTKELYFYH
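material = Procaspase-3 D3A mutant | probe or stimulus = Ac-DEVD-pNA | compound = single dose, 8.5 µM nominal compound, 0.8% DMSO | timing = 1 h preincubation, 2 h reaction | measured by = 405 nm absorbance of p-nitroaniline, reads at 0 and 120 min | benchmarks = DMSO-only low control, 5 µM PC-3 D3A high control | repeats = singlicate, each compound tested once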
GRK2 aptamer HTS: inhibitors of human GRK2 displacing RNA aptamer; bead flow cytometry, FAM-aptamer displacement from GRK2; P25098; actives 0.59% (n = 330,000); inhibition of aptamer binding, % at 10 µM;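 active means inhibition of aptamer binding above 40%, roughly 3 SD of noise, on plates passing a quality check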;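 further: median bead fluorescence of bound FAM aptamer so fluorescent compounds give negative values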
GRK2 inh confirm: confirmation of human GRK2 inhibitors displacing RNA aptamer; shares compounds with GRK2 aptamer HTS; bead-bound GRK2, FAM-aptamer displacement, flow cytometry; aptamer displacement, % at 10 µM; actives 4% (n = 2,000); AID 504451;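 active means aptamer displacement above 40%, near three times the noise of non-fluorescent compounds, on plates passing quality checks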;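 further: negative values mostly reflect intrinsic compound fluorescence rather than true enhancement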
Aptamer quench: fluorescent aptamer quenching in GRK2 counter-screen dose response; fluorescence change (kMESF span), kMESF (concentration not given with the values); shares compounds with GRK2 aptamer HTS; AID 504521; Fluorescent RNA aptamer beads, flow cytometry; hits give high values; 110 tested, under 10 active;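 active means compounds whose bead fluorescence drops by more than 37 kMESF across the dose range, marking them as dye quenchers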
Aptamer quench SP: counter-screen for GRK2 aptamer inhibitors: fluorescent aptamer quenchers; shares compounds with GRK2 aptamer HTS; Carboxyfluorescein RNA aptamer on beads, flow cytometry quenching; hits give low values; fluorescence response (% of DMSO), % at 10 µM; 2,000 tested, under 10 active; AID 504580;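 active means compounds that quench the bead-bound fluorescent RNA probe, cutting fluorescence to under half of the solvent control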;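 further: counterscreen run without GRK2 so only probe quenching by compound is measured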
FAM quench PS1: aptamer fluorescence quenching in GRK2 powder counter-screen; shares compounds with GRK2 aptamer HTS; Bead-bound FAM RNA aptamer fluorescence quenching, flow cytometry; hits give low values; fluorescence ratio to DMSO, % at 11.1 µM; 35 tested, under 10 active; AID 588496;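 active means compounds that dim the fluorescent label, raw bead signal shifting by over 33 units between lowest and highest dose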
A number is an active result; 0 = inactive; - = no result shown; ! = not confirmed by another sample.

SMILES | JMJD2C inh | Hep lipid drop | VLA-4 inh | procasp7 counter | proCasp3 act | GRK2 aptamer HTS | GRK2 inh confirm | Aptamer quench SP | others
O=C(CCc1ccccc1)Nc1nc2n(n1)C(c1ccc(Cl)cc1)CC(=O)N2 (stereo unspecified) | 0 | 0 | 0 | 0 | 0 | 100 | 0 | 0
CS(=O)(=O)N1N=C(c2ccco2)CC1c1ccccc1 (stereo unspecified) | 0 | 0 | 0 | 0 | 0 | 0 | - | -
CCCCC(CC)c1nnc(NC(=O)c2cccs2)s1 (stereo unspecified) | 0 | 0 | - | - | - | - | - | -
CC(C)OC(=O)CNc1n[nH]c(=S)[nH]c1=O | 0 | 0 | - | - | - | - | - | -
OCCSc1nc(N2CCOCC2)nc(N2CCOCC2)n1 | 0 | 0 | 0 | 0 | 0 | 0 | 0 | 0
COc1ccc(CN(C)C(C)C(=O)Nc2ccc(S(=O)(=O)N3CCCCC3)cc2)cc1F (stereo unspecified) | 0 | - | 0 | 0 | 0 | 72 | 0 | 0
CC(=O)Nc1ccc(NC(=O)CSc2nnc(C)c(=O)n2N)cc1 | 0 | 0 | 0 | 0 | 0 | 0 | - | -
O=C(O)C[C@H]1c2cc(F)ccc2S(=O)(=O)N1C1CCCC1 | 0 | - | 0 | 0 | 0 | 44.0 | 0 | 0
O=C(Nc1ccc(F)cc1F)c1noc2c1CCC2 | 0 | 0 | 0 | 0 | 0 | 59 | 0 | 0
O=C(CCCc1c[nH]c2ccccc12)NCc1ccccc1F | 0 | 0 | 0 | 0 | 0 | 0 | - | -
Cc1cccc(CCNC(=O)CCS(=O)(=O)c2ccc(Br)cc2)c1 | 0 | 0 | 0 | 0 | 0 | 0 | 0 | 0 | FAM quench PS1=0
Cc1cccc(OCc2nnc(SCC(=O)N(c3ccccc3)C3CCS(=O)(=O)C3)o2)c1 (stereo unspecified) | 0 | - | 0 | 0 | 0 | 0 | - | -
COc1cc(SC)ccc1C(=O)NNC(=O)c1cc(C)oc1C | 0 | - | 0 | 0 | 0 | 45.0 | 0 | 0
Cc1ccc(C)c(OCC(=O)N(C)CC(=O)Nc2ccc(Cl)c(C(F)(F)F)c2)c1 | 0 | - | 0 | 0 | 0 | 79 | 0 | 0
CCOc1ccccc1C1C(C#N)=C(N)Oc2cc(N)ccc21 (stereo unspecified) | 0 | 0 | 0 | 0 | 0 | 97 | 0 | 0
CCCCNC(=O)CNC(=O)c1nn(-c2ccc(OC)cc2OC)c(=O)c2ccccc12 | 0 | - | 0 | 0 | 0 | 0 | 0 | 0
COc1ccc(OC)c(/C=N/NC(=O)c2ccncc2)c1 | 0 | 0 | 0 | 0 | 0 | 57 | 0 | 0
CN(C)CCCNc1c2ccccc2nc2ccccc12 | 0 | - | 0 | 0 | 0 | 0 | - | -
O=[N+]([O-])c1cccnc1N1CCN(c2ccccc2F)CC1 | 0 | 0 | 0 | 0 | 0 | 46 | 0 | 0
COc1ccccc1CNc1ccc(CNc2ncn[nH]2)cc1 | 0 | 0 | 0 | 0 | 0 | 52 | 0 | 0
Cc1cccc(Oc2ccc(S(=O)(=O)N3CCCCC3)cc2NC(=O)C2=COCCO2)c1 | 0 | - | 0 | 0 | 0 | 0 | 0 | 0
O=C(O)CC(NCc1ccco1)C(=O)OCCc1ccccc1 (stereo unspecified) | 0 | - | 0 | 0 | 0 | 0 | - | -
Cc1oc(-c2ccc(Cl)cc2)nc1CN1CCCC(C(=O)NCc2cccnc2)C1 (stereo unspecified) | 0 | - | 0 | 0 | 0 | 0 | 0 | 0 | Aptamer quench=0
O=C1CCN(S(=O)(=O)c2cc(C(F)(F)F)ccc2Cl)CC1 | 0 | - | 0 | 0 | 0 | 0 | - | -
CCN(C(=O)Cc1c(C(=O)O)n(C)c2ccccc12)c1cc(OC)ccc1OC | 0 | 0 | 0 | 0 | 0 | 0 | - | -
SMILES | JMJD2C inh | Hep lipid drop | VLA-4 inh | procasp7 counter | proCasp3 act | GRK2 aptamer HTS | GRK2 inh confirm | Aptamer quench SP | others
CCn1c(CSc2ncccn2)nnc1SCC(=O)N1CCCCC1 | 0 | 0 | 0 | 0 | 0 | 0 | - | -
CC(=O)c1cccc(NC(=O)N2CCC(C(=O)c3ccc(F)cc3)CC2)c1 | 0 | 0 | 0 | 0 | 0 | 0 | - | -
COc1ccc(-n2c(=S)[nH]c3cc(C(=O)Nc4ccc(F)cc4)ccc3c2=O)c(OC)c1 | 0 | 0 | 0 | 0 | 0 | 0 | - | -
CN(Cc1nc2ccccc2[nH]1)C(=O)C1CCC(=O)N(CCc2cccc(F)c2)C1 (stereo unspecified) | 0 | 0 | 0 | 0 | 0 | 0 | 0 | 0
COc1ccc(-c2nc(C3CCCCC3)c3cc(OC)ccc3n2)cc1 | 0 | - | 0 | 0 | 0 | 0 | - | -
CCN(CC(=O)NCc1cccs1)C(=O)COc1cccc(C(F)(F)F)c1 | 0 | - | 0 | 0 | 0 | 0 | - | -
COc1cc(C(C#N)N2N=C(c3ccccc3)CC2c2ccccc2)ccc1O (stereo unspecified) | 0 | - | 0 | 0 | 0 | 0 | - | -
COc1ccc(N2CC(C(=O)N[C@@H](C)C(=O)NC3CCCCC3)CC2=O)cc1 (stereo partly specified) | 0 | 0 | 0 | 0 | 0 | 0 | - | -
Cc1ccc(Cn2c(Cc3ccccc3)nc3ccccc32)cc1 | 0 | - | 0 | 0 | 0 | 96 | 0 | 0
COc1ccc(-c2c(-c3ccccc3OC)sc3ccccc23)cc1OC | 0 | - | 0 | 0 | 0 | 0 | - | -
O=C(COC(=O)c1ccc(Br)cc1)NCCC1=CCCCC1 | 0 | 0 | 0 | 0 | 0 | 0 | - | -
CCn1c(SCC(=O)N2CCCC2)nnc1-c1ccco1 | 0 | 0 | 0 | 0 | 0 | 47 | 0 | 0
Cc1cccc2c1cnn2C(=O)CCC(=O)N1CCC(C)CC1 | 0 | 0 | 0 | 0 | 0 | 70 | 0 | 0
CCc1nnc(NC(=O)CCS(=O)(=O)c2ccc(C)cc2)s1 | 0 | - | 0 | 0 | 0 | 0 | 0 | 0
O=S(=O)(Nc1cc(Sc2cccc3cccnc23)c(O)c2ccccc12)c1ccc(F)cc1 | 0 | 0 | 0 | 0 | 0 | 42 | 0 | 0
COc1ccc(C)cc1NC(=O)c1sc2ncnc(N3CCN(c4ccccn4)CC3)c2c1C | 0 | 0 | 0 | 0 | 0 | 0 | - | -
